In ChEMBL document CHEMBL5247578, “Effective synthesis of benzimidazoles-imidazo[1,2-a]pyrazine conjugates: A comparative study of mono-and bis-benzimidazoles for antitumor activity” (Eur J Med Chem, 2019):

Columns and labels:
[1] = system: ACHN; assay: Antiproliferative activity against human ACHN cells assessed as cell growth inhibition by measuring lethal concentration incubated for 48 hrs by sulforhodamine B assay; format: functional; settings: read-out: LC50 (the source's name)
[2] = system: NCI-H460; assay: Antiproliferative activity against human NCI-H460 cells assessed as cell growth at 0.00000001 M incubated for 48 hrs by SRB assay relative to control; format: functional; settings: dose 10 nM, read-out: Activity
[3] = system: OVCAR-3; assay: Antiproliferative activity against human OVCAR-3 cells assessed as cell growth at 0.00000001 M incubated for 48 hrs by SRB assay relative to control; format: functional; settings: dose 10 nM, read-out: Activity
[4] = system: PC-3; assay: Antiproliferative activity against human PC-3 cells assessed as cell growth at 0.000001 M incubated for 48 hrs by SRB assay relative to control; format: functional; settings: read-out: Activity
[5] = system: SK-MEL-5; assay: Antiproliferative activity against human SK-MEL-5 cells assessed as cell growth at 0.00001 M incubated for 48 hrs by SRB assay relative to control; format: functional; settings: read-out: Activity
[6] = system: UO-31; assay: Antiproliferative activity against human UO-31 cells assessed as cell growth at 0.00001 M incubated for 48 hrs by SRB assay relative to control; format: functional; settings: read-out: Activity
[7] = system: HEK293; assay: Cytotoxicity against human HEK293 cells assessed as reduction in cell viability at 0.0001 M incubated for 48 hrs by MTT colorimetric assay relative to control; format: toxicity, cell-based; settings: hek293, 48 h, 100 µM
[8] = system: SNB-19; assay: Growth inhibition against human SNB-19 cells assessed as total growth inhibitory concentration incubated for 48 hrs by sulforhodamine B assay; format: functional
[9] = system: T47D; assay: Growth inhibition against human T47D cells incubated for 48 hrs by sulforhodamine B assay; format: functional
[10] = system: UACC-62; assay: Antiproliferative activity against human UACC-62 cells assessed as cell growth at 0.0001 M incubated for 48 hrs by SRB assay relative to control; format: functional; settings: read-out: Activity
[11] = system: A498; assay: Antiproliferative activity against human A498 cells assessed as cell growth at 0.00000001 M incubated for 48 hrs by SRB assay relative to control; format: functional; settings: dose 10 nM, read-out: Activity
In short: (§1)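 NCI-60 five-dose screen over 10^-4–10^-8 M (10-fold dilutions). Cells grown in RPMI 1640 with 5% FBS and 2 mM L-glutamine, seeded at 5,000–40,000 cells/well and preincubated 24 h. Drug from DMSO stock, 48 h at 37 °C, 5% CO2. Adherent cells TCA-fixed and stained with 0.4% SRB; A515 read. Percent growth = (Ti−Tz)/(C−Tz)×100, or (Ti−Tz)/Tz×100 when Ti<Tz.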

[12] = system: MOLT-4; assay: Antiproliferative activity against human MOLT-4 cells assessed as cell growth at 0.0000001 M incubated for 48 hrs by SRB assay relative to control; format: functional; settings: dose 100 nM, read-out: Activity
[13] = system: T47D; assay: Antiproliferative activity against human T47D cells assessed as cell growth at 0.0000001 M incubated for 48 hrs by SRB assay relative to control; format: functional; settings: dose 100 nM, read-out: Activity
[14] = system: SF-295; assay: Growth inhibition against human SF-295 cells incubated for 48 hrs by sulforhodamine B assay; format: functional
[15] = system: CAKI-1; assay: Antiproliferative activity against human CAKI-1 cells assessed as cell growth at 0.00000001 M incubated for 48 hrs by SRB assay relative to control; format: functional; settings: dose 10 nM, read-out: Activity; in short: as §1
[16] = system: SF-268; assay: Antiproliferative activity against human SF-268 cells assessed as cell growth at 0.000001 M incubated for 48 hrs by SRB assay relative to control; format: functional; settings: read-out: Activity
[17] = system: NCI-H522; assay: Antiproliferative activity against human NCI-H522 cells assessed as cell growth at 0.00001 M incubated for 48 hrs by SRB assay relative to control; format: functional; settings: read-out: Activity
[18] = system: BT-549; assay: Antiproliferative activity against human BT-549 cells assessed as cell growth inhibition by measuring lethal concentration incubated for 48 hrs by sulforhodamine B assay; format: functional; settings: read-out: LC50 (the source's name)
[19] = system: Calf thymus DNA; assay: Binding affinity to calf thymus DNA assessed as binding constant at temperature of 298 K by Stern-Volmer quenching plot based fluorescence spectroscopic method; format: nucleic-acid assay; settings: Bos taurus
[20] = system: HOP-62; assay: Antiproliferative activity against human HOP-62 cells assessed as cell growth at 0.0001 M incubated for 48 hrs by SRB assay relative to control; format: functional; settings: read-out: Activity
In short: (§2)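 NCI-60 five-dose screen (10^-4 to 10^-8 M). Cells grown in RPMI 1640 with 5% FBS and 2 mM L-glutamine, plated at 5,000-40,000 cells/well and preincubated 24 h. Drug given from DMSO stock, then 48 h at 37 °C, 5% CO2. For adherent lines, cells fixed with cold TCA, SRB-stained and read at 515 nm. Percent growth taken against time-zero and untreated control.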

[21] = system: BT-549; assay: Growth inhibition against human BT-549 cells incubated for 48 hrs by sulforhodamine B assay; format: functional
[22] = system: OVCAR-4; assay: Antiproliferative activity against human OVCAR-4 cells assessed as cell growth at 0.00001 M incubated for 48 hrs by SRB assay relative to control; format: functional; settings: read-out: Activity
[23] = system: HCC 2998; assay: Antiproliferative activity against human HCC 2998 cells assessed as cell growth at 0.000001 M incubated for 48 hrs by SRB assay relative to control; format: functional; settings: read-out: Activity; in short: as §2
[24] = system: MDA-MB-468; assay: Growth inhibition against human MDA-MB-468 cells assessed as total growth inhibitory concentration incubated for 48 hrs by sulforhodamine B assay; format: functional
[25] = system: OVCAR-8; assay: Antiproliferative activity against human OVCAR-8 cells assessed as cell growth inhibition by measuring lethal concentration incubated for 48 hrs by sulforhodamine B assay; format: functional; settings: read-out: LC50 (the source's name)
[26] = system: NCI-H322M; assay: Antiproliferative activity against human NCI-H322M cells assessed as cell growth at 0.000001 M incubated for 48 hrs by SRB assay relative to control; format: functional; settings: read-out: Activity
[27] = system: A549; assay: Antiproliferative activity against human A549 cells assessed as cell growth inhibition by measuring lethal concentration incubated for 48 hrs by sulforhodamine B assay; format: functional; settings: read-out: LC50 (the source's name)
[28] = system: SNB-75; assay: Growth inhibition against human SNB-75 cells assessed as total growth inhibitory concentration incubated for 48 hrs by sulforhodamine B assay; format: functional
[29] = system: HOP-62; assay: Antiproliferative activity against human HOP-62 cells assessed as cell growth inhibition by measuring lethal concentration incubated for 48 hrs by sulforhodamine B assay; format: functional; settings: read-out: LC50 (the source's name)
[30] = system: ACHN; assay: Antiproliferative activity against human ACHN cells assessed as cell growth at 0.0000001 M incubated for 48 hrs by SRB assay relative to control; format: functional; settings: dose 100 nM, read-out: Activity; in short: as §1
[31] = system: M14; assay: Antiproliferative activity against human M14 cells assessed as cell growth inhibition by measuring lethal concentration incubated for 48 hrs by sulforhodamine B assay; format: functional; settings: read-out: LC50 (the source's name)
[32] = system: RPMI-8226; assay: Antiproliferative activity against human RPMI-8226 cells assessed as cell growth at 0.00000001 M incubated for 48 hrs by SRB assay relative to control; format: functional; settings: dose 10 nM, read-out: Activity
[33] = system: NCI-H460; assay: Growth inhibition against human NCI-H460 cells assessed as total growth inhibitory concentration incubated for 48 hrs by sulforhodamine B assay; format: functional
[34] = system: SF-539; assay: Antiproliferative activity against human SF-539 cells assessed as cell growth at 0.0001 M incubated for 48 hrs by SRB assay relative to control; format: functional; settings: read-out: Activity
[35] = system: Malme-3M; assay: Antiproliferative activity against human Malme-3M cells assessed as cell growth at 0.0000001 M incubated for 48 hrs by SRB assay relative to control; format: functional; settings: dose 100 nM, read-out: Activity

**Q.** Which CC50 [1] does the source give for `COc1ccc(-c2cn3ccnc3c(-c3ccc4ncn(C5CCCCC5)c4c3)n2)cc1` here?
**A.** > 100 µM

**Q.** What about the growth at 0.01 µM [2] of the same molecule?
**A.** 104%

**Q.** And the growth at 0.01 µM [3]?
**A.** 100%

**Q.** And the growth at 1 µM [4]?
**A.** 37%

**Q.** What about the growth at 10 µM [5] of the same molecule?
**A.** -40%

**Q.** And the growth at 10 µM [6]?
**A.** 14%

**Q.** And the Activity [7]?
**A.** 19.05%

**Q.** What about the TGI [8] of the same molecule?
**A.** > 100 µM

**Q.** And the GI50 [9]?
**A.** 0.76 µM

**Q.** What about the growth at 100 µM [10] of the same molecule?
**A.** 8%

**Q.** And the growth at 0.01 µM [11]?
**A.** 100%

**Q.** And the growth at 0.1 µM [12]?
**A.** 109%

**Q.** And the growth at 0.1 µM [13]?
**A.** 86%

**Q.** And the GI50 [14]?
**A.** 0.361 µM

**Q.** And the growth at 0.01 µM [15]?
**A.** 88%

**Q.** What about the growth at 1 µM [16] of the same molecule?
**A.** 65%

**Q.** What about the growth at 10 µM [17] of the same molecule?
**A.** -7%

**Q.** And the CC50 [18]?
**A.** > 100 µM

**Q.** And the Kb [19]?
**A.** 36.5 10^4/M

**Q.** And the growth at 100 µM [20]?
**A.** 8%

**Q.** And the GI50 [21]?
**A.** 0.41 µM

**Q.** What about the growth at 10 µM [22] of the same molecule?
**A.** 35%

**Q.** And the growth at 1 µM [23]?
**A.** 86%

**Q.** And the TGI [24]?
**A.** > 100 µM

**Q.** What about the CC50 [25] of the same molecule?
**A.** > 100 µM

**Q.** And the growth at 1 µM [26]?
**A.** 87%

**Q.** What about the CC50 [27] of the same molecule?
**A.** > 100 µM

**Q.** What about the TGI [28] of the same molecule?
**A.** > 100 µM

**Q.** And the CC50 [29]?
**A.** > 100 µM

**Q.** And the growth at 0.1 µM [30]?
**A.** 100%

**Q.** And the CC50 [31]?
**A.** > 100 µM

**Q.** What about the growth at 0.01 µM [32] of the same molecule?
**A.** 104%

**Q.** What about the TGI [33] of the same molecule?
**A.** > 100 µM

**Q.** What about the growth at 100 µM [34] of the same molecule?
**A.** -19%

**Q.** And the growth at 0.1 µM [35]?
**A.** 95%

**Q.** What does the source list for `c1ccc(Cn2cnc3ccc(-c4nc(-c5ccc6c(c5)ncn6C5CCCCC5)cn5ccnc45)cc32)cc1`?
**A.** CC50 [1]: > 100 µM; growth at 0.01 µM [2]: 103%; growth at 0.01 µM [3]: 101%; growth at 1 µM [4]: 75%; growth at 10 µM [5]: -90%; growth at 10 µM [6]: -40%; Activity [7]: 18.05%; TGI [8]: > 100 µM; GI50 [9]: 1.49 µM; growth at 100 µM [10]: 9%; growth at 0.01 µM [11]: 95%; growth at 0.1 µM [12]: 114%; growth at 0.1 µM [13]: 95%; GI50 [14]: 1.42 µM; growth at 0.01 µM [15]: 87%; growth at 1 µM [16]: 82%; growth at 10 µM [17]: -37%; CC50 [18]: 5.96 µM; Kb [19]: 9.58 10^4/M; growth at 100 µM [20]: 5%; GI50 [21]: 1.2 µM; growth at 10 µM [22]: 1%; growth at 1 µM [23]: 105%; TGI [24]: 4.43 µM; CC50 [25]: > 100 µM; growth at 1 µM [26]: 89%; CC50 [27]: > 100 µM; TGI [28]: 2.89 µM; CC50 [29]: > 100 µM; growth at 0.1 µM [30]: 97%; CC50 [31]: > 100 µM; growth at 0.01 µM [32]: 108%; TGI [33]: 5.66 µM; growth at 100 µM [34]: -38%; growth at 0.1 µM [35]: 92%
